Inhibition and IC50 data for ten compounds are collected here from ChEMBL document CHEMBL1146595, “Constituents from the leaves of Phellodendron amurense var. wilsonii and their bioactivity” (J Nat Prod, 2003).

For orientation: inhibition means the drop in the measured response relative to a control, in per cent. As a reminder, the IC50 is the concentration at which inhibition is half-maximal.

Assay [1] concerns Radical scavenging activity. Description: Antioxidant activity assessed as DPPH free radical scavenging activity at 250 uM. Type of assay: functional. Summed up: (§1)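 Radical-scavenging assay run by previously reported methods. Percent inhibition was recorded after a 30 min incubation.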
For orientation: Loss of DPPH colour is used to gauge radical scavenging.

Assay [2] has as its target T1, Tyrosinase (Homo sapiens) (UniProt P14679).
T1 sequence (whole entry): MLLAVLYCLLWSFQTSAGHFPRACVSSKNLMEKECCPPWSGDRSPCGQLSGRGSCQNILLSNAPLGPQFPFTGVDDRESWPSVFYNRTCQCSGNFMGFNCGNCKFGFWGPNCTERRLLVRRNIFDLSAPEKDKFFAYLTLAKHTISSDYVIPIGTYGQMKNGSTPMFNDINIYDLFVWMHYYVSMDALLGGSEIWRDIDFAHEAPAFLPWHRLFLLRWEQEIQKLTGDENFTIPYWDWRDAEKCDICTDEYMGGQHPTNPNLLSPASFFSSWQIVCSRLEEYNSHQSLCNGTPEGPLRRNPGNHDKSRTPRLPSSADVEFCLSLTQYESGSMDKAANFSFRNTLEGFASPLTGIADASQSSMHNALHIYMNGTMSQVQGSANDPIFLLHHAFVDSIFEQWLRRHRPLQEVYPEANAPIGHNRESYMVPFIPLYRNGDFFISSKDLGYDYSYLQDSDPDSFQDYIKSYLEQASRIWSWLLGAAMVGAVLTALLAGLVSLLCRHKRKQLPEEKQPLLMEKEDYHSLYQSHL
The experiment in a line: Inhibition of tyrosinase at 333 uM.

The subject of assay [3] is Radical scavenging activity. The experiment in a line: Antioxidant activity assessed as DPPH free radical scavenging activity. The format is functional. A digest of the protocol: as §1

Turning to `CC(C)=CCc1c(O)cc(O)c2c1O[C@@H](c1ccc(O)cc1)[C@@H](O)C2=O`, the inhibition in assay [1] is 20.9%. Consider `CC(C)(O)CCc1c(O[C@@H]2O[C@H](CO)[C@@H](O)[C@H](O)[C@H]2O)cc(O)c2c(=O)c(O)c(-c3ccc(O)cc3)oc12` [AMURENSIN], for which the inhibition in assay [2] was 15.4%. In addition, the IC50 in assay [3] came out at 88.3 µM.

In the case of `CC(C)=CCc1c(O[C@@H]2O[C@H](CO)[C@@H](O)[C@H](O)[C@H]2O)cc(O)c2c1O[C@H](c1ccc(O)cc1)[C@@H](O)C2=O`, in assay [1], the inhibition was 34.6%.

For `O=c1c(O[C@@H]2O[C@H](CO)[C@@H](O)[C@H](O)[C@H]2O)c(-c2ccc(O)cc2)oc2cc(O)cc(O)c12`, in assay [1], the inhibition was determined as 5.7%. With `C=C(C)[C@@H]1CC[C@]2(C)CC[C@]3(C)[C@H](CC[C@@H]4[C@@]5(C)CCC(=O)C(C)(C)[C@@H]5CC[C@]43C)[C@@H]12`, the inhibition in assay [2] is -2.4%. Consider VITAMIN E, for which, in assay [3], the IC50 came to 8.3 µM. On the same count and under the same terms, the value for `O=c1c(O[C@@H]2O[C@H](CO)[C@@H](O)[C@H](O)[C@H]2O)c(-c2ccc(O)c(O)c2)oc2cc(O)cc(O)c12` [ISOQUERCETIN] was 32.2 µM.

Consider `CC1(C)O[C@H]2CC(=O)OC[C@]23[C@H]2CC[C@@]4(C)[C@H](c5ccoc5)OC(=O)[C@H]5O[C@]54[C@]2(C)C(=O)C[C@@H]13`, for which, in assay [2], the inhibition was determined as 3.6%. Take `CC[C@H](CC[C@@H](C)[C@H]1CC[C@H]2[C@@H]3CC=C4C[C@@H](O)CC[C@]4(C)[C@H]3CC[C@]12C)C(C)C`: in assay [2], the inhibition is 14.3%. As to `O=c1c(O[C@@H]2O[C@H](CO)[C@H](O)[C@H](O)[C@H]2O)c(-c2ccc(O)cc2)oc2cc(O)cc(O)c12`, in assay [1], the inhibition is 4.5%.
